From PubChem BioAssay
Shown are actives, neighbours in structure and some others; about 5.8% of the full set was active somewhere.
Cl transport mod – modulators of human KCC2 chloride dependent transport; B-score of Tl+ flux slope (higher = more flux/activation; lower = inhibition) at 10 µM; Q9H2X9; KCC2 cells, thallium flux FluoZin-2 fluorescence; 190,000 tested, 2.2% active;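 active = thallium flux slope and its plate-corrected score both differing from the plate sample mean at a set confidence after two filtering rounds, in either direction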;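 also: slope of fluorescence scaled to starting intensity during 10 to 20 s after thallium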
Target sequence (Q9H2X9 whole entry, looked up): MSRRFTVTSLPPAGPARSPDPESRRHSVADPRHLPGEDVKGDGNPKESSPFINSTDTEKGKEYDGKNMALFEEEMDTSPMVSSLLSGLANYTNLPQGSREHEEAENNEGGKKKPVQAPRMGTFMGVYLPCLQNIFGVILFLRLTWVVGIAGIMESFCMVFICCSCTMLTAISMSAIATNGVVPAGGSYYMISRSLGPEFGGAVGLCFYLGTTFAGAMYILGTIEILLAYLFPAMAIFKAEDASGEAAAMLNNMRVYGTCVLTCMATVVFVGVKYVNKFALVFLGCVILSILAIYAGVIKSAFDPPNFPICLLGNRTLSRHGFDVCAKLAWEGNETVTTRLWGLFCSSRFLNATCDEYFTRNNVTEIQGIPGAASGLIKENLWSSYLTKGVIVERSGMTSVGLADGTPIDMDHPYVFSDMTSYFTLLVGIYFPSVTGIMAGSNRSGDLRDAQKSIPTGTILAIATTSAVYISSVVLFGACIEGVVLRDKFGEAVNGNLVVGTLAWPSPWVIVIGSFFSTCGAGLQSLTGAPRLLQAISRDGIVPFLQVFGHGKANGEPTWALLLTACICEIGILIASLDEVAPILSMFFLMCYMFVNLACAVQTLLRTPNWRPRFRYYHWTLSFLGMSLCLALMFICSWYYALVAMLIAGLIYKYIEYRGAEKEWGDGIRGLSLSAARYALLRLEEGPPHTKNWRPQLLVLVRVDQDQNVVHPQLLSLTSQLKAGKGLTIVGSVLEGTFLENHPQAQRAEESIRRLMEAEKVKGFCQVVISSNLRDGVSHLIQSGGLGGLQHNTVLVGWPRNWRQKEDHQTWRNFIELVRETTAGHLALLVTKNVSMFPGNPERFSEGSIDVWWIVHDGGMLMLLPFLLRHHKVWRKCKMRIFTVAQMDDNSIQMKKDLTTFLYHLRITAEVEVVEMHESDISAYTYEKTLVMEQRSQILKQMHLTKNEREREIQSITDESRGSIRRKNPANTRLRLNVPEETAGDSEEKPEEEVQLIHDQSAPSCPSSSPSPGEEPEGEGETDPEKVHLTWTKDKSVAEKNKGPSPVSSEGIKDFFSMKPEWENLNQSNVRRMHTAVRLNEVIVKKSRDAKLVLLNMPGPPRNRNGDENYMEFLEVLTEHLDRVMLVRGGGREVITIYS
RBBP9 inh – blocks human serine hydrolase RBBP9; recombinant RBBP9, FP-Rh probe fluorescence polarization; AID 1515; O75884; inhibition, % at 7.94 µM; 220,000 tested, 0.2% active;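 active = inhibition above the campaign mean of all tested compounds plus 3 SD, cut at about 14% in these data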;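 also: plate controls were DMSO wells with RBBP9 for no effect and wells lacking RBBP9 protein for full effect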
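Controls: DMSO-treated enzyme wells and wells lacking RBBP9 | Material: RBBP9 protein | Technique: Fluorescence polarization | Replication: Single well per compound, no replicates | Buffer or medium: Tris-NaCl-Pluronic buffer, pH 8.0 | Timing: 30 min compound preincubation, 45 min probe labeling, 25 °C | Read-out basis: Percent inhibition from mP, scaled between DMSO and no-protein wells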
NCF1 inh – inhibitors of human p47phox binding. P14598. p47phox/p22phox peptide binding, fluorescence polarization, 2 h. inhibition, % at 24.7 µM. 220,000 tested, 0.53% active;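 active = inhibition above about 30%, limit read from the data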;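 also: 0% = p47phox with labelled peptide and 100% = labelled peptide alone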
14-3-3 Bad PPI – disrupts binding of bovine 14-3-3 zeta to phospho-Bad peptide. P63103. TR-FRET 14-3-3zeta/Dy647-pBad peptide displacement, 1 h. inhibition, % at 21.7 µM. 220,000 tested, 0.71% active;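 active = inhibition above about 70%, limit read from the data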;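 also: 0% = full 14-3-3 plus peptide FRET controls and 100% = background without 14-3-3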
WT yeast gro inh – growth inhibition of WT yeast, mitochondrial fusion screen | inhibition, % at 10 µM | 190,000 tested, 2.1% active | mitochondrial fusion phenotypic screen, WT strain | AID 1362; in the data active = inhibition above about 58%; tested in S. cerevisiae
ROMK primary – modulators of human ROMK potassium channel; P48048; Tet-inducible ROMK, thallium flux fluorescence; actives lie on both sides; B-score at 10 µM; 130,000 tested, 2% active;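 active = signal ratio slope over the read window, or its plate-corrected B-score, at least 3 SD from the plate mean, either direction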;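 also: B-score of the F/F0 ratio slope over 7 to 12 s after thallium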
KCC2 sec1 – confirmation of human KCC2 transport modulators; shares compounds with Cl transport mod; HEK293-KCC2, thallium flux, FluoZin2 fluorescence; stronger effect = higher value; normalised thallium flux (F/F0 slope) at 10 µM; 3,700 tested, 15% active;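 active = thallium flux slope above the same plate's solvent-only control mean plus 3 SD; inconclusive = the two replicate wells disagree; inactive = no significant difference from solvent-only control wells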
KCC2 bumet counter – thallium flux persisting under bumetanide in KCC2 cells, counter-screen secondary assay. shares compounds with Cl transport mod. HEK293-KCC2 + bumetanide/ouabain, thallium flux FluoZin2; stronger effect = higher value. normalized thallium flux at 10 µM. 3,700 tested, 49% active. AID 1714;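 active = thallium entry rate above the same plate's blocked-transporter control wells by more than 3 SD; inconclusive = the two repeat wells disagree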;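 also: raw slope of fluorescence over initial fluorescence between 10 and 20 s after thallium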
KCC2 sec2 – KCC2 (human) modulation, second secondary assay; 3,700 tested, 23% active; HEK293-KCC2, thallium flux FluoZin2 fluorescence; actives lie on both sides; F/F0 rise rate, 10–20 s post-thallium; normalized thallium flux at 10 µM; shares compounds with Cl transport mod;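 active = thallium flux slope more than 3 SD above or below the plate's solvent-only control mean, mostly below; inconclusive = the two repeat wells disagreed; inactive = no significant shift from solvent-only controls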;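 also: raw slope with 0.1% DMSO as baseline and bumetanide as block control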
HEK counter1 – parental HEK flux effect, counter-screen. shares compounds with Cl transport mod. HEK293 parental cells, thallium flux FluoZin2, ouabain; baseline-ratio fluorescence slope, 10–20 s after thallium. thallium flux rate (normalised fluorescence) at 10 µM. 3,700 tested, 46% active. AID 1716;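 active = thallium flux rate significantly above the same plate's solvent-only control wells, beyond their mean plus 3 SD; inconclusive = the two replicate wells gave conflicting results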
KCC2 ouabain – KCC2 (human) modulation, ouabain retest; shares compounds with Cl transport mod; HEK293-KCC2, thallium flux FluoZin2 fluorescence; bidirectional: low = inhibitor, high = activator; raw Tl+ flux slope (below DMSO = inhibition, above = activation) at 10 µM; 3,700 tested, 48% active; AID 1717;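 active = thallium flux slope beyond 3 SD from same-plate DMSO control mean in most replicates, usually higher, sometimes lower; inconclusive = repeat tests gave conflicting results; inactive = no significant difference from controls in most replicates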;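 also: slope of initial-normalized fluorescence between seconds 10 and 20 after thallium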
HEK counter2 – acts in parental HEK cells, second KCC2 counter-screen; shares compounds with Cl transport mod; HEK293 parental, thallium flux FluoZin-2 fluorescence slope; thallium flux slope at 10 µM; 3,700 tested, 33% active;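 active = thallium flux slope above the same plate's solvent-control mean plus 3 SD in both duplicate wells; inconclusive = duplicate wells that disagreed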;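 also: run without ouabain in cells lacking the KCC2 cotransporter; slope of fluorescence scaled to its starting value between 10 and 20 s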
* = called active by the depositor.

For Cc1ccc(S(=O)(=O)c2cnc3cc(C)nn3c2N)cc1 the results were Cl transport mod 0.634, RBBP9 inh -9.1, NCF1 inh 1.8, 14-3-3 Bad PPI -4.5, WT yeast gro inh -20.7 and ROMK primary -1.02.
O=C(NN=C1CCCCCC1)c1ccc(Br)o1 was read as Cl transport mod 0.269, RBBP9 inh -8.2, NCF1 inh 5.4, 14-3-3 Bad PPI 5.6, WT yeast gro inh 6.5 and ROMK primary 0.453.
Cc1ccc(OCCn2c(=O)n(C)c3ccccc32)cc1 was read as Cl transport mod -0.209, RBBP9 inh -7.5, NCF1 inh -0.4, 14-3-3 Bad PPI -5.5, WT yeast gro inh 9.3 and ROMK primary 0.22.
Cc1cccc(NC(=S)N=Nc2c(O)[nH]c3ccccc23)c1 was read as Cl transport mod 17.1*, RBBP9 inh -4.5, NCF1 inh -5.4, 14-3-3 Bad PPI -0.5, WT yeast gro inh 59.0*, ROMK primary -0.23, KCC2 sec1 inconclusive, KCC2 bumet counter 0.0322*, KCC2 sec2 0.0284, HEK counter1 0.0146*, KCC2 ouabain 0.0457* and HEK counter2 inconclusive.
O=S(=O)(Nc1c(S(=O)(=O)c2ccccc2)c2nc3ccccc3nc2n1C1CCCCC1)c1ccccc1 was read as Cl transport mod -4.33*, RBBP9 inh -10.4, NCF1 inh -27.5, 14-3-3 Bad PPI 12.2, WT yeast gro inh -2.3, KCC2 sec1 0.00829, KCC2 bumet counter 0.00604, KCC2 sec2 0.0341, HEK counter1 0.00386, KCC2 ouabain inconclusive and HEK counter2 0.0116.
Screening Cc1c(-c2n[nH]c(=S)n2-c2ccc(Br)cc2)nnn1-c1ccc(Cl)cc1 returned Cl transport mod 5.39*, RBBP9 inh -3.3, NCF1 inh -2.7, 14-3-3 Bad PPI -12.5, WT yeast gro inh 39.2, ROMK primary -0.36, KCC2 sec1 0.0116, KCC2 bumet counter 0.0238*, KCC2 sec2 0.0326, HEK counter1 0.0102*, KCC2 ouabain 0.029 and HEK counter2 inconclusive.
For COc1cccc(Cn2cnc3c(NS(=O)(=O)c4cc(Cl)ccc4Cl)c(C)c(C)cc32)c1 the results were RBBP9 inh -1.6, NCF1 inh -3.7, WT yeast gro inh 43.5, KCC2 sec1 0.00911, KCC2 bumet counter 0.00913*, KCC2 sec2 0.0307, HEK counter1 inconclusive, KCC2 ouabain 0.0259 and HEK counter2 inconclusive.
Screening CCOC(=O)c1nc2cc3n(c(C)c-2c1C)C(C)C(C)=C3C (stereo unspecified) returned Cl transport mod 0.893, RBBP9 inh -1.7, NCF1 inh 56.4*, 14-3-3 Bad PPI 10.0 and WT yeast gro inh -1.3.
Screening O=C1OC(c2ccc(O)cc2)(c2ccc(O)cc2)c2ccccc21 returned Cl transport mod 10.8*, RBBP9 inh -7.5, NCF1 inh -2.6, 14-3-3 Bad PPI 3.7, WT yeast gro inh 21.4, KCC2 sec1 0.00569, KCC2 bumet counter 0.00957*, KCC2 sec2 0.0349, HEK counter1 0.00773, KCC2 ouabain 0.0248* and HEK counter2 0.0117.
